Ten compounds from ChEMBL document CHEMBL3124926, “Identification of highly efficacious glucocorticoid receptor agonists with a potential for reduced clinical bone side effects” (J Med Chem, 2014) can be followed below.

Series [1] concerns Mus musculus. In words: Toxicity in collagen-induced B10.RIII mouse arthritis model assessed as change in femur cortical thickness at 100 mg/kg, po qd for 35 days relative to 30% cremophor-treated control. The class given is organism-based. Set-up: dose 100 mg/kg, route oral. Conditions: in vivo, 840 h. In outline: (§1)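 Female B10.RIII mice were immunized with porcine type II collagen in complete Freund's adjuvant, enrolled at arthritis onset (10/group), and dosed orally once daily for five weeks in 30% cremophor vehicle. Four paws were scored 1–4 (max 16), as AUC. Serum biomarkers were taken at day 35. Femur cortical thickness was measured by microCT in non-immunized, age-matched mice dosed identically.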

The test system of series [2] is Mus musculus. The experiment in a line: Antiinflammatory activity in po dosed Balb/c mouse assessed as inhibition of LPS-induced TNFalpha production administered 60 mins prior to LPS challenge measured after 1 hr by […]. The format is functional.
A short description of series [3]: Cmax in B10.RIII mouse at 100 mg/kg, po. The class given is ADME, organism-based. Set-up: dose 100 mg/kg, route oral. Conditions: in vivo. In outline: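 Plasma levels measured in satellite B10.RIII mice (n = 3) after a single 100 mg/kg oral dose.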
Series [4] in a line: Half life in rat at 2 mg/kg, iv and 30 mg/kg, po. Conditions: in vivo. The class given is ADME, organism-based. Summed up: (§2)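 Rat PK: 2 mg/kg iv in 80/20 PEG/water and 30 mg/kg po in 80/18/2 PEG/water/Tween.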
In series [5] the test system is Mus musculus. In words: Toxicity in collagen-induced B10.RIII mouse arthritis model assessed as change in insulin level at 100 mg/kg, po qd for 35 days relative to 30% cremophor-treated control. The class given is organism-based. Further details: dose 100 mg/kg, route oral. Conditions: in vivo, 840 h. In outline:
as §1

The nature of series [6]: Oral bioavailability in rat at 30 mg/kg. The format is ADME, organism-based. Conditions: in vivo.
Series [7] in a line: Volume of distribution at steady state in rat at 2 mg/kg, iv and 30 mg/kg, po. The class given is ADME, organism-based. Conditions: in vivo, read-out: Vdss. Summed up:
as §2

For series [8], the system named is Mus musculus. In words: Toxicity in collagen-induced B10.RIII mouse arthritis model assessed as change in free fatty acid level at 100 mg/kg, po qd for 35 days relative to 30% cremophor-treated control. The format is organism-based. Set-up: dose 100 mg/kg, route oral. Conditions: in vivo, 840 h. Summed up:
as §1

The test system of series [9] is Mus musculus. The experiment in a line: Toxicity in collagen-induced B10.RIII mouse arthritis model assessed as change in body fat at 100 mg/kg, po qd for 35 days relative to 30% cremophor-treated control. The class given is organism-based. Further details: dose 100 mg/kg, route oral. Conditions: in vivo, 840 h. Summed up: as §1
For series [10], the target named is T1, Mineralocorticoid receptor (Homo sapiens, UniProt P08235).
T1 sequence (P08235 whole entry): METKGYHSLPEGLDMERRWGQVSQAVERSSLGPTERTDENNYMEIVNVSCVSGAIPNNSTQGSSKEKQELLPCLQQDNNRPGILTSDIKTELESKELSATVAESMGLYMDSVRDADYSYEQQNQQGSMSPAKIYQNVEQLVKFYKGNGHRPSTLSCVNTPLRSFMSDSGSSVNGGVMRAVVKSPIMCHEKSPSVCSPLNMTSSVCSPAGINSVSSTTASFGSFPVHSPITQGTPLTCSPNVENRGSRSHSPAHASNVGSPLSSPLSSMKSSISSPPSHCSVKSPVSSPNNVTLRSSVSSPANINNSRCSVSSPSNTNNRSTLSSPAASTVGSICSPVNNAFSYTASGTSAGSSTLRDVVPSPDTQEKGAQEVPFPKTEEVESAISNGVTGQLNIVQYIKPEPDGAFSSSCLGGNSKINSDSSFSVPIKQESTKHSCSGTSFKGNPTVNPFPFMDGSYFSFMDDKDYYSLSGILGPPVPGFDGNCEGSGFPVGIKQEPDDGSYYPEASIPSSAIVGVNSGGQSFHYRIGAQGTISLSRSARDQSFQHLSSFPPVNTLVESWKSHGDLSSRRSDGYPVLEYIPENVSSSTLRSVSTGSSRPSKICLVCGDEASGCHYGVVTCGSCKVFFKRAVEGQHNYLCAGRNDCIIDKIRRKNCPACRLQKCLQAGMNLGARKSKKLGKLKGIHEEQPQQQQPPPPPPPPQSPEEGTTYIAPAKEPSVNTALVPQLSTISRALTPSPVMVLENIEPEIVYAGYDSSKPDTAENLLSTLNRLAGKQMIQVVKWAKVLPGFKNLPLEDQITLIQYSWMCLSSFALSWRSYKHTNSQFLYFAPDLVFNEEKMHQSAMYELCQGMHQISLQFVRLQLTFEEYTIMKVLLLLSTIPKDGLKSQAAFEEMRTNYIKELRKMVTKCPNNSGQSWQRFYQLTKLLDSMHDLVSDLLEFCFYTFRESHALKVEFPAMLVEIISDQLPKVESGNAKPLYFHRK
In words: Competitive binding affinity to mineralocorticoid receptor (unknown origin) expressed in baculovirus-infected cell system after 1 hr by fluorescence polarization assay in presence of tetramethylrhodamine-labeled dexamethasone. Summed up:
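Lysates of baculovirus-infected insect cells co-expressing receptor with HSP-70, HSP-90 and p23 (GR diluted 300-fold, MR 17-fold). Probe 5 nM tetramethylrhodamine-dexamethasone in TES/KCl/molybdate/EDTA/CHAPS/glycerol/DTT buffer, pH 7.4, 1% DMSO. 1 h at room temperature in the dark; fluorescence polarization read (ex 550/em 580 nm). Background set with 2 μM dexamethasone. IC50 from duplicate 11-point curves, four-parameter fit, mean of at least two determinations.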
(In fluorescence polarisation assays a small probe gives low polarisation when free and higher when bound to something large.)

In a further series the test system is Rattus norvegicus. The experiment in a line: Clearance in rat at 5 mg/kg, iv and 30 mg/kg, po. The format is ADME, organism-based. Conditions: in vivo. In outline: (§3)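 Rat PK: 5 mg/kg iv in 80/20 PEG/water and 30 mg/kg po in 80/18/2 PEG/water/Tween.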
Series [11] concerns Mus musculus. In words: Toxicity in collagen-induced B10.RIII mouse arthritis model assessed as change in body fat at 100 mg/kg, po qd for 35 days relative to 1% methylcellulose-treated control. The class given is organism-based. Further details: dose 100 mg/kg, route oral. Conditions: in vivo, 840 h. Summed up:
(§4)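 Female B10.RIII mice were immunized at 12–15 weeks with porcine type II collagen emulsified in complete Freund's adjuvant (100 μg intradermal, tail base). Animals were enrolled at first arthritis signs, 10 per group, and dosed orally once daily for five weeks in 1% methylcellulose. Paws were scored 1–4 each (max 16), with AUC taken. Serum was collected at day 35. Femur cortical thickness was measured by microCT in non-immunized, age-matched mice given the same dosing.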

For series [12], the system named is Mus musculus. The experiment in a line: Toxicity in collagen-induced B10.RIII mouse arthritis model assessed as change in insulin level at 100 mg/kg, po qd for 35 days relative to 1% methylcellulose-treated control. The class given is organism-based. Set-up: dose 100 mg/kg, route oral. Conditions: in vivo, 840 h. Summed up: as §4
Series [13] can be described thus: Volume of distribution at steady state in rat at 5 mg/kg, iv and 30 mg/kg, po. The class given is ADME, organism-based. Conditions: in vivo, read-out: Vdss. In outline: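 Rat pharmacokinetics: single intravenous dose of 5 mg/kg in 80/20 PEG/water, plus a separate oral dose of 30 mg/kg in 80/18/2 PEG/water/Tween. Steady-state volume of distribution is from the iv arm; clearance, half-life and oral bioavailability come from the same study.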

The test system of series [14] is Mus musculus. In words: Toxicity in nonimmunized, nondiseased mouse assessed as change in femur cortical thickness at 100 mg/kg, po qd for 35 days relative to 1% methylcellulose-treated control. Conditions: in vivo, 840 h.
Series [15] has as its system Mus musculus. The experiment in a line: Toxicity in collagen-induced B10.RIII mouse arthritis model assessed as change in free fatty acid level at 100 mg/kg, po qd for 35 days relative to 1% methylcellulose-treated control. The class given is organism-based. Set-up: dose 100 mg/kg, route oral. Conditions: in vivo, 840 h. Summed up:
as §4

Series [16] in a line: Half life in rat at 5 mg/kg, iv and 30 mg/kg, po. The format is ADME, organism-based. Conditions: in vivo. Summed up: as §3
Series [17] is described as follows: Aqueous solubility of the compound in buffer at pH 7. The format is physicochemical.
Series [18] in a line: Permeability across human Caco2 cells. Conditions: Caco-2, read-out: permeability. The format is ADME, cell-based. Background: Caco-2 cells form a polarised layer with tight junctions and transporters.

In brackets after ≈: the same amount, converted by molar mass.

As usually defined, the ED50 is the midpoint of the dose-response relation. Usually Cmax stands for the maximum level reached in the sampled fluid or tissue. Usually half-life stands for how long it takes for the measured level to halve. Usually bioavailability stands for dose-corrected exposure relative to a reference, in per cent. For orientation: IC50 means the midpoint of a concentration-inhibition curve. For `Cc1ccc(F)cc1C(C)(C)C[C@@](O)(Cc1cc2nnccc2[nH]1)C(F)(F)F`, the Activity in the series on Mus musculus [1] is reported as -8%; with Mus musculus [5] it was -36%; with Mus musculus [8], -2%; in the series with Mus musculus [9], 8%. Moreover, the ED50 in the series on Mus musculus [2] is 3 mg/kg. In addition, in [3], the Cmax was 38.9 µM. This compound also had a half-life in series [4] of 30 min. Besides, the bioavailability in series [6] worked out at 9%. Also, the Vd in [7] was 3.7 L/kg. The IC50 in series [10] was 260 nM.

With `Cc1ccc(F)cc1C(C)(C)C[C@@](O)(Cc1cc2ncncc2[nH]1)C(F)(F)F`, in the series with Rattus norvegicus, the CL was 61%. For the same compound, in the series on Mus musculus [2], the ED50 was determined as 1 mg/kg. Moreover, the Cmax in series [3] is 4.32 µM. Besides, the Activity was 32% in the series with Mus musculus [11], 17% with Mus musculus [12], -6% in the series with Mus musculus [14] and 14% in the series on Mus musculus [15]. In [6], this compound came in with a bioavailability of 13%. Also, the Vd in [13] is 2.1 L/kg. In series [16], the half-life was 36 min. Besides, the concentration for half-maximal inhibition (IC50) in series [10] is 475 nM.

For the compound `Cc1ccc(F)cc1C(C)(C)CC(O)(Cc1cc2nc(-c3ccccc3)ncc2[nH]1)C(F)(F)F` (racemic), the IC50 in [10] came to 1900 nM.

`Cc1ccc(F)cc1C(C)(C)CC(O)(Cc1cc2nc(-c3cccnc3)ncc2[nH]1)C(F)(F)F` (racemic): in series [10], the IC50 was above 2000 nM.

For the compound `Cc1ccc(F)cc1C(C)(C)CC(O)(Cc1cc2nc(N3CCS(=O)(=O)CC3)ncc2[nH]1)C(F)(F)F` (racemic), the IC50 in series [10] was above 2000 nM.

For the compound `CC(C)(CC(O)(Cc1cc2ncncc2[nH]1)C(F)(F)F)c1ccc(F)cc1O` (racemic), the IC50 in [10] came out at 1200 nM.

For the compound `CC(C)(CC(O)(Cc1cc2ncncc2[nH]1)C(F)(F)F)c1cc(Cl)cc2c1OCC2` (racemic), the concentration for half-maximal inhibition (IC50) in series [10] is 340 nM.

In general, solubility refers to the concentration that dissolves in the medium under given conditions. A high value points to a readily soluble substance. `Cc1ccc(F)cc1C(C)(C)CC(O)(Cc1cc2nnccc2[nH]1)C(F)(F)F` (racemic) showed a solubility in [17] of 2 µg/mL (≈ 5.06 µM). For the same compound, the Papp in series [18] worked out at 13 ×10⁻⁶ cm/s. Besides, in series [10], the IC50 amounted to 615 nM.

For the compound `Cc1ccc(F)cc1C(C)(C)CC(O)(Cc1cc2cc(-c3ccccc3)nnc2[nH]1)C(F)(F)F` (racemic), in series [10], the half-inhibitory concentration (IC50) was above 2000 nM.

`Cc1ccc(F)cc1C(C)(C)CC(O)(Cc1cc2ncncc2[nH]1)C(F)(F)F` (racemic): the solubility in series [17] was 11 µg/mL (≈ 27.8 µM). The Papp in [18] was 11 ×10⁻⁶ cm/s. Also, the IC50 in [10] was found to be 855 nM.
